Measured values from paper PMC3269312 (International journal of inorganic chemistry, 2011).

Assays:
[1] = system: ct-DNA; conditions: cited from earlier work
[2] = system: ct-DNA; test: Fluorescence competition experiment with ethidium bromide; assay type: binding, calf
In short: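 Ethidium bromide is pre-bound to calf-thymus DNA, and the intercalated adduct is excited near 520 nm. Test compound is added as quencher, and the loss of adduct emission is followed. Relative fluorescence (F0/F) is plotted against quencher concentration per the Stern-Volmer equation, giving the quenching constant.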

Row | Compound | KEB, binding constant of EB to DNA [1] | KSV, Stern-Volmer quenching constant ([2]; EB-DNA adduct, λex = 520 nm, [EB] = 0.33 μM, [DNA] = 10 μM, 298 K) | apparent binding constant (Kapp) with ct-DNA ([2]; from [complex] at 50% of initial EB-DNA fluorescence, KEB = 1.2 × 10^6 M^−1)
1 | CC[n+]1c(-c2ccccc2)c2cc(N)ccc2c2ccc(N)cc21 [EB, ethidium bromide] | 1.2e+06 M⁻¹ | – | –
2 | Zn(acnTSC)2Cl2 [Complex 1] | – | (7.48 ± 0.29) × 10^3 M^−1 | 3530 M⁻¹
